Source: PubChem BioAssay
CSN inh – inhibitors of CSN-mediated cullin deneddylation, primary screen, biochemical, fluorescence polarization, uHTS; COP9 signalosome complex subunit 5 (Homo sapiens), Q92905; inhibition, % at 12.5 µM; Purified CSN, SCF-Nedd8-OG deneddylation; hit rate 0.38% among 360,000;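 active = pattern-corrected inhibition above about 35%, with an unprinted fluorescence ratio check between 0.5 and 1.5, limit read from the data, passing the limit was not always enough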;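 also: 0% = enzyme with substrate and 100% = substrate without enzyme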
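Assay system: HEK293T-derived human Csn5 enzyme; quantity: 0.24 nM enzyme; medium: Tris/NaCl/DTT buffer, pH 7.5; also added: substrate SCFSkp2-Nedd8OG, 10 nM; doses: 12.5 µM compound; schedule: 90 min reaction at room temperature; signal: FP; read-out: % inhibition of substrate cleavage by Csn5; benchmarks: substrate-only high control, full reaction low control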
ATG4B inhibitor – ATG4B protease inhibitors, primary screen, biochemical, fluorescence, uHTS. Cysteine protease ATG4B (Homo sapiens), Q9Y4P1. ATG4B cleavage of LC3-PLA2, NBD-HPC fluorescence, 1 h. inhibition, % at 8.33 µM. hit rate 0.51% among 340,000; in the data active = inhibition above about 40%
rCAG RNA binder – binders of r(CAG) RNA repeats, primary screen, biochemical, fluorescence; r(CAG) RNA repeat, TO-PRO-1 dye displacement fluorescence; inhibition, % at 3 µM; hit rate 1.3% among 370,000; AID 651821, 2012;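 active = inhibition above the plate cutoff, the mean of all test compounds on that plate plus 3 SD, cut at about 35% in these data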;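 also: 0% = DMSO alone and 100% = 100 µM mitoxantrone as full dye displacement; higher means more dye released from RNA so lower well fluorescence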
UHRF1 binding – UHRF1 methylated DNA binding inhibitors, primary screen, counter-screen for MBD2 inhibitor project, biochemical, TR-FRET, human UHRF1, single concentration | E3 ubiquitin-protein ligase UHRF1 (Homo sapiens), Q96T88 | UHRF1 binding to methylated oligo | inhibition, % at 4.4 µM | hit rate 0.75% among 370,000 | AID 687016, 2013; in the data active = inhibition above about 21%;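 also: UHRF1 SRA domain binding a hemimethylated CpG hairpin DNA probe; 0% = median of test compound wells and 100% = reference inhibitor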
Target sequence (Q96T88 whole entry, looked up, the tested form may be a part): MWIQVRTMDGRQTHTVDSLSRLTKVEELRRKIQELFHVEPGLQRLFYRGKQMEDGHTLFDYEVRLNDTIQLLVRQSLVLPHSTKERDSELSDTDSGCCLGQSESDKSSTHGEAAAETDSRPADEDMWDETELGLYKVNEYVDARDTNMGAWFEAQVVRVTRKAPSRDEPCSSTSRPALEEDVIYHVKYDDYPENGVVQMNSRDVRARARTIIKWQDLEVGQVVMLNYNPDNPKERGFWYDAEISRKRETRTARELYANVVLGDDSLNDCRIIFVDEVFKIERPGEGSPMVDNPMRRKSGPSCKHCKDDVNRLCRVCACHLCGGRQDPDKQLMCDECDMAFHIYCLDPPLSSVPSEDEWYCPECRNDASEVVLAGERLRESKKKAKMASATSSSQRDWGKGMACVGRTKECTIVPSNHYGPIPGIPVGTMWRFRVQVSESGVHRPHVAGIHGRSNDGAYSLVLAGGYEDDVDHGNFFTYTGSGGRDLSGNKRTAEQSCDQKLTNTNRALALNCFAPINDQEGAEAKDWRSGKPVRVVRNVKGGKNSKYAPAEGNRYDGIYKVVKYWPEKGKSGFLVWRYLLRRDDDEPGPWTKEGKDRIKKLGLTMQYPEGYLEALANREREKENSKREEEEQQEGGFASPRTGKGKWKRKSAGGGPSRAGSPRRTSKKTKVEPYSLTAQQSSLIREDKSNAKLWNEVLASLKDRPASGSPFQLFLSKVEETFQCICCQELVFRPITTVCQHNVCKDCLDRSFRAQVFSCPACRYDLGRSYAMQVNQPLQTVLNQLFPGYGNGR
MBD2 inh – inhibitors of MBD2 binding to methylated DNA, primary screen, biochemical, TR-FRET, DNA-binding domain, human; inhibition, % at 4.4 µM; hit rate 0.31% among 370,000; MBD2 binding to methylated oligonucleotide; in the data active = inhibition above about 13%
LEDGF integ inh – blockers of LEDGF/p75-dependent integrase strand transfer – biochemical, TR-FRET, high throughput, primary screen. HIV-1 integrase (with human LEDGF/p75). TR-FRET IN-LEDGF/p75 DNA integration, Eu/Cy5. inhibition, % at 3.7 µM. hit rate 0.64% among 370,000. AID 743269, 2014;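 active = inhibition above the screen-wide mean plus 3 SD, cut at about 13% in these data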;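 also: signal is the Cy5 over europium emission ratio at 671 and 618 nm; 0% = plate median of compound wells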
Numbers without * were called inactive; · = no result shown. An excerpt weighted towards active compounds, which were near 3.1% of everything screened.

SMILES | CSN inh | ATG4B inhibitor | rCAG RNA binder | UHRF1 binding | MBD2 inh | LEDGF integ inh
CCn1c(CNC(=O)COc2ccc(C(C)C)cc2)nnc1SCC(=O)NC1CCCCC1C (stereo unspecified) | 70* | -2 | -1 | -1 | 0 | -6
O=S(=O)(Nc1nc2ccccc2nc1Cl)c1cccc(C(F)(F)F)c1 | -1 | -8 | 42* | 1 | -3 | 1
COC(=O)[C@]1(Sc2ccccc2)CC(=O)N[C@@H]1c1ccccc1 | 5 | · | 1 | -2 | -7 | 4
O=C1COc2ccc(C(=O)COC(=O)CNS(=O)(=O)c3cccc(F)c3)cc2N1 | 0 | -10 | 9 | 20 | 18* | 3
Cc1nn(CCC(=O)NNC(=O)Nc2ccc(F)cc2)c(C)c1[N+](=O)[O-] | · | · | 0 | 2 | -2 | 3
CCCn1c(N)c(N(CCOC)C(=O)c2ccc(N(C)S(=O)(=O)c3ccc(C)cc3)cc2)c(=O)[nH]c1=O | -6 | -8 | -4 | 96* | -3 | 0
Cc1ccccc1NC(=O)C(=Cc1ccc(C(=O)O)cc1)C(=O)Nc1ccccc1C | 7 | 6 | 10 | 26* | 3 | 1
N#CCC[C@@H]1CC[C@]2(CCCN(C(=O)c3cccnc3)C2)O1 | · | · | 0 | -1 | -3 | 0
CCC(CO)Nc1cccc2c1S(=O)(=O)N(Cc1cn(Cc3cccc(C(F)(F)F)c3)nn1)Cc1ccccc1O2 (stereo unspecified) | · | · | 8 | 10 | 4 | 0
CCOC(=O)CSc1nc2c(sc(=S)n2-c2ccccc2)c(=O)[nH]1 | 0 | 4 | 26 | 1 | -3 | 0
CC(=O)C1C(=O)C=C(c2cccs2)CC1c1ccccc1 (stereo unspecified) | 12 | -1 | -3 | 0 | -1 | 1
O=C(c1ccc(F)cc1F)N1CCC(Oc2cccnc2)CC1 | · | · | 0 | 4 | 4 | 3
CCN(CC)C(=O)C1=C(C)N(Cc2ccc(OC)cc2)C(=O)C(CC(=O)NCCc2ccccn2)C1 (stereo unspecified) | 85* | · | 1 | -2 | -5 | -1
O=C(COc1ccc(/C=N/NC(=O)c2ccc(O)cc2)cc1)Nc1cccc([N+](=O)[O-])c1 | 59* | -4 | 12 | 0 | 1 | 0
COC(=O)c1ccc2nc(-c3ccc(OC)c(OC)c3)c(Cc3ccccc3C(F)(F)F)n2c1 | · | · | 6 | 24* | 5 | 2
O=S1(=O)c2c(NCc3ccco3)cccc2Oc2ccccc2CN1Cc1cn(Cc2ccc(C(F)(F)F)cc2)nn1 | · | · | 12 | 2 | 0 | -2
CCc1cccc(OCC(=O)Nc2ccc(S(=O)(=O)Nc3ccccn3)cc2)c1 | 2 | -6 | 7 | 79* | -2 | 3
O=C(NCCCNc1ccc(C(F)(F)F)cc1[N+](=O)[O-])c1ccc(Cl)cc1 | 3 | -6 | 2 | 52* | 0 | 4
CCN(CC)C(=O)CSc1nc2c(sc(=S)n2-c2ccccc2)c(=O)n1-c1ccccc1OC | 3 | 9 | -1 | -1 | -5 | 3
O=c1cc(OCc2ccccc2)cc[nH]1 | -5 | -2 | 1 | -2 | 0 | 24*
COc1ccc(C(=O)C2(C(=O)Nc3cc(C)cc(C)c3)CC(c3ccccc3C(F)(F)F)=NO2)cc1 (stereo unspecified) | · | · | 9 | -1 | 2 | -1
Cc1ccc(S(=O)(=O)C(C#N)c2nc3ccccc3nc2N2CC(C)OC(C)C2)cc1C (stereo unspecified) | -2 | 0 | 39* | -3 | 0 | -7
COc1ccccc1CN(C)C(=O)C1CCCN(c2nc3ccccc3o2)C1 (stereo unspecified) | · | · | 0 | 1 | -1 | 1
O=C(C1=C(O)C(=O)N(CCOCCO)C1c1cccs1)c1cccs1 (stereo unspecified) | 3 | -1 | -1 | 56* | 6 | 2
COC(=O)c1ccc(-c2ccco2)n1Cc1ccccc1Cl | 49* | 6 | 0 | -1 | -1 | 0
SMILES | CSN inh | ATG4B inhibitor | rCAG RNA binder | UHRF1 binding | MBD2 inh | LEDGF integ inh
Cc1nn(C)cc1NC(=O)C[C@H]1CC[C@H]2[C@@H](COc3ccc(NC(=O)Nc4ccccc4)cc3C(=O)N2C)O1 | · | · | 3 | 5 | 11 | 4
CCN(CC)CCCNc1nc(-c2ccccc2)nc2ccccc12 | 3 | -13 | 1 | 6 | 3 | -5
Cc1ccc(CNC2CCC23CCC(c2ccccc2)CC3)o1 (stereo unspecified) | · | · | · | 2 | -3 | 2
C=CC1=C(C(=O)O)N2C(=O)C(NC(=O)Cc3ccccc3)C2SC1 (stereo unspecified) | 54* | -10 | 8 | -8 | -2 | 0
CCn1c(=S)sc2c(=O)[nH]c(SCC(=O)Nc3cc(OC)ccc3OC)nc21 | 2 | 13 | 76* | -5 | -5 | 5
NS(=O)(=O)c1ccc(NC(=O)CSc2nc3ccccc3c(=O)n2-c2ccc(Br)cc2)cc1 | · | · | 23 | -1 | -4 | -1
C/C=C(/C)C(=O)Nc1cccc(C2=NOC3(C2)C[C@@H](C(N)=O)N(C(=O)CC(c2ccccc2)c2ccccc2)C3)c1 (stereo partly specified) | 2 | -20 | 14 | 2 | 6 | 1
Cc1c(N=Cc2cc(Br)cc(Br)c2O)cccc1C(=O)O | 1 | 46* | 1 | 0 | -2 | 2
CCCOc1ccc(/C=N/Nc2ccccn2)cc1OC | 3 | -9 | -4 | 2 | 1 | -3
O=C(c1ccc(-c2ccccc2)cc1)N1CCN(c2ccc3c(c2)C2CC3CCN2C(=O)OCc2ccccc2)CC1 (stereo unspecified) | 113* | · | 11 | -1 | 3 | -4
O=C1CCC[C@H]2Cc3nc4cc5c(cc4cc3C[C@]23CCCN13)OCO5 | · | · | · | -3 | -4 | 6
O=C(N/N=C/c1ccc(OC(F)F)cc1)c1ccc(CSc2nc3ccccc3[nH]2)cc1 | 0 | -21 | 5 | 25* | 13 | -1
CCCN1C(=O)/C(=C/c2ccc(OCc3ccc(C(=O)O)cc3)c(OC)c2)NC1=S | 4 | -6 | 5 | -3 | -7 | 8
COc1ccc(S[C@]2(C(=O)N3CCCC3)CC(=O)N(c3ccccc3OC)[C@@H]2c2ccc(OC)cc2)cc1 | · | · | 7 | 0 | -2 | -3
